Measured values as given in ChEMBL document CHEMBL4406919, “Structure-Based Design of Selective, Covalent G Protein-Coupled Receptor Kinase 5 Inhibitors” (ACS Med Chem Lett, 2019).

Columns and labels:
[1] = molecular target: T1, Rhodopsin kinase GRK1 (Bos taurus, UniProt P28327); experiment: Inhibition of bovine GRK1 using tubulin as substrate measured after 4 hrs by [gamma-32P]-ATP assay
T1 sequence (P28327 whole entry): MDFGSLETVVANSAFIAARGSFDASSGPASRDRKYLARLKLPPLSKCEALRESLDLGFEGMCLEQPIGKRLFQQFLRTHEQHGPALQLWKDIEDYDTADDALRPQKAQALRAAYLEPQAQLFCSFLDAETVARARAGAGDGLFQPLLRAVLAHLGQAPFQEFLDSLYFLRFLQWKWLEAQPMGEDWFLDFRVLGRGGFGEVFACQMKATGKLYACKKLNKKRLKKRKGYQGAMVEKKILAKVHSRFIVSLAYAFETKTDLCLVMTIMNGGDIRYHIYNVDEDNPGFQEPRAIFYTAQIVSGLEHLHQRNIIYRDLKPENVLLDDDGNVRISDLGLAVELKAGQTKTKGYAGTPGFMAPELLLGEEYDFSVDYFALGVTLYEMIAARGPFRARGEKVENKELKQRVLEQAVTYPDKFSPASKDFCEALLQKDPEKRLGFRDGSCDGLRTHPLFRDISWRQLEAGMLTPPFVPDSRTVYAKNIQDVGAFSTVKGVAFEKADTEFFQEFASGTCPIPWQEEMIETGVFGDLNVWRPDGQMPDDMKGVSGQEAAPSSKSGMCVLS
Procedure, shortened: (§1)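 Radiometric kinase assay using tubulin as phosphoacceptor and [γ-32P]ATP. Inhibitor was preincubated with the kinase for the stated time (here 4 h) before the reaction. IC50 came from dose–response curves. Most runs were three independent experiments in duplicate; some GRK5/GRK6 4 h runs were done twice in duplicate.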

[2] = molecular target: T2, Beta-adrenergic receptor kinase 1 (Bos taurus, UniProt P21146); experiment: Inhibition of bovine GRK2 using tubulin as substrate measured after 4 hrs by [gamma-32P]-ATP assay; procedure, shortened: as §1
T2 sequence (P21146 whole entry): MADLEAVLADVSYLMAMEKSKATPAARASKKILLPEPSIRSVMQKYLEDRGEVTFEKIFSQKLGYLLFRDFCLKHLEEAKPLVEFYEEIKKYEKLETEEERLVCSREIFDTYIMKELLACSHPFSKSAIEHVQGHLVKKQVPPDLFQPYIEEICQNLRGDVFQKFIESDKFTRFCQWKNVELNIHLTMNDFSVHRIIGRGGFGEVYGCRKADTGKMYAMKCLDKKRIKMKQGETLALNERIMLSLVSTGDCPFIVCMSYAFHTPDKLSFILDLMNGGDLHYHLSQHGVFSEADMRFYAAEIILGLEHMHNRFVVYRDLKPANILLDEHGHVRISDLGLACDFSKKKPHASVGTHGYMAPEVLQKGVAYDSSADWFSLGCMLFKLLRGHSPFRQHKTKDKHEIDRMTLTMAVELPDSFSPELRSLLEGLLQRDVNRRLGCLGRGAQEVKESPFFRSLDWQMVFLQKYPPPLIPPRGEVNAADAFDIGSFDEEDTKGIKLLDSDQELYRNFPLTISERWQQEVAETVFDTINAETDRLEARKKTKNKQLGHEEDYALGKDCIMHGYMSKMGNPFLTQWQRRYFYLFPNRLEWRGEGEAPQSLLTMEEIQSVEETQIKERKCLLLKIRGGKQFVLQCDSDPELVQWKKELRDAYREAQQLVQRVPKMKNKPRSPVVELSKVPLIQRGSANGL

[3] = molecular target: T3, G protein-coupled receptor kinase 5 (Homo sapiens, UniProt P34947); experiment: Inhibition of human GRK5 using tubulin as substrate measured after 4 hrs by [gamma-32P]-ATP assay
[4] = Inhibition of bovine GRK6 using tubulin as substrate measured after 4 hrs by [gamma-32P]-ATP assay; set-up: species or system Bos taurus; procedure, shortened: as §1
[5] = molecular target: G protein-coupled receptor kinase 5 (Bos taurus, UniProt P43249, C474S); experiment: Inhibition of bovine GRK5 C474S mutant using tubulin as substrate measured after 4 hrs by [gamma-32P]-ATP assay
[6] = Selectivity index, ratio of IC50 for bovine GRK2 to IC50 for human GRK5
Procedure, shortened: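 Selectivity is the GRK2 IC50 divided by the GRK5 IC50. Both values come from the tubulin/[γ-32P]ATP radiometric assay. The GRK5 value used is from the longest inhibitor preincubation tested.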

[7] = molecular target: T3, G protein-coupled receptor kinase 5; experiment: Displacement of BODIPY TR-ADP from GRK5 (unknown origin) preincubated for 10 mins followed by compound addition and measured after 10 to 15 mins by fluorescence polarization displacement assay
[8] = molecular target: T1, Rhodopsin kinase GRK1; experiment: Displacement of BODIPY TR-ADP from bovine GRK1 (1 to 535 residues) preincubated for 10 mins followed by compound addition and measured after 10 to 15 mins by fluorescence polarization displacement assay

T3 sequence (P34947 whole entry): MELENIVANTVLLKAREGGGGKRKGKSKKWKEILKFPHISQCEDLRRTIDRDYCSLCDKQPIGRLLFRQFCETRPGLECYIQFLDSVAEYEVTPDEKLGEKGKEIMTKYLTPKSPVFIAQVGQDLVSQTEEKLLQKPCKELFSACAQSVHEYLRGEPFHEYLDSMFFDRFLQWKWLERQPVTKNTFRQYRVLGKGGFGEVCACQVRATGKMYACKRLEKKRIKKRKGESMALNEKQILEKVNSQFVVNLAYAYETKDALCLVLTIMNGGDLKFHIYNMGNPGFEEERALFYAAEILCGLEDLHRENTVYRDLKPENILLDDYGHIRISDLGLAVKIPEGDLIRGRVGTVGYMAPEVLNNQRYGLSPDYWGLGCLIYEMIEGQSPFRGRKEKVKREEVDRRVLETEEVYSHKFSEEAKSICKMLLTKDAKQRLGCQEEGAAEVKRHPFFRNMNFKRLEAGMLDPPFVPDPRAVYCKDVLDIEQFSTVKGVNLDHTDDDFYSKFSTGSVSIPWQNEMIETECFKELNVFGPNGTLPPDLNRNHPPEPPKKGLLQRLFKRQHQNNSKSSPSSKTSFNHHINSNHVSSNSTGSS
Sequence of G protein-coupled receptor kinase 5 (Bos taurus, UniProt P43249, C474S) (P43249 whole entry C474S): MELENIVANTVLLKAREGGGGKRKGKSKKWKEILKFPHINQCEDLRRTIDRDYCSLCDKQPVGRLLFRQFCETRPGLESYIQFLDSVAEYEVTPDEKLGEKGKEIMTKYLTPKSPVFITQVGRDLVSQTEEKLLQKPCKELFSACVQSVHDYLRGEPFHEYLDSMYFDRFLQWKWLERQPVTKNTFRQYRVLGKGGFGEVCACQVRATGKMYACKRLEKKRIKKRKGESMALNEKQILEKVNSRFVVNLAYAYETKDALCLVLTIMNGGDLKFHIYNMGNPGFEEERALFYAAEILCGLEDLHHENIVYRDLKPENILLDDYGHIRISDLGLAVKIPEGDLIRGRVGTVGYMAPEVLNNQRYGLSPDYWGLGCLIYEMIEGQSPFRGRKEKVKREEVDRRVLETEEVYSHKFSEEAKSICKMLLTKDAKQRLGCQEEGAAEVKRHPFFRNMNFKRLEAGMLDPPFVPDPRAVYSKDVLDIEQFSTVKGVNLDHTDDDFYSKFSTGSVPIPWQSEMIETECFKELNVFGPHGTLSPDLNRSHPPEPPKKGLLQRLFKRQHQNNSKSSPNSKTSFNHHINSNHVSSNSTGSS

`COc1cc(NC(=O)/C=C/CN(C)C)ccc1Nc1nc(Nc2ccccc2C(N)=O)c2cc[nH]c2n1` gave an IC50 [1] of 0.76 µM and an IC50 [2] of 0.68 µM.

`COc1ccc(NC(=O)/C=C/CN(C)C)cc1Nc1nc(Nc2ccccc2C(N)=O)c2cc[nH]c2n1` gave an IC50 [1] of 2.1 µM and an IC50 [2] of 2.7 µM.

Work on `CCC(=O)NCc1ccc(Nc2nc(Nc3ccccc3C(=O)NC)c3cc[nH]c3n2)c(OC)c1` yielded an IC50 [3] greater than 100 µM, an IC50 [2] greater than 100 µM and an IC50 [4] greater than 100 µM. For the same compound, the IC50 [5] was 100 µM.

Compound `CC#CC(=O)NCc1ccc(OC)c(Nc2nc(Nc3ccccc3C(=O)NC)c3cc[nH]c3n2)c1` has an IC50 [3] greater than 100 µM, an IC50 [2] greater than 100 µM and an IC50 [4] greater than 100 µM.

Work on `CNC(=O)c1ccccc1Nc1nc(Nc2cc(CNC(=O)/C=C/CN(C)C)ccc2OC)nc2[nH]ccc12` yielded an IC50 [3] of 4.8 µM, an IC50 [2] of 2.1 µM and an IC50 [4] of 2.6 µM. The Ratio IC50 [6] was 0.4.

For `CCC(=O)Nc1ccc(OC)c(Nc2nc(Nc3ccccc3C(N)=O)c3cc[nH]c3n2)c1`, the IC50 [4] was greater than 100 µM.

For `C=CS(=O)(=O)NCc1ccc(OC)c(Nc2nc(Nc3ccccc3C(=O)NC)c3cc[nH]c3n2)c1`, the IC50 [3] was 7.1 µM, the IC50 [2] was greater than 100 µM and the IC50 [4] was 2.5 µM. For the same compound, the Ratio IC50 [6] was greater than 14.

For `C=CS(=O)(=O)NCc1ccc(Nc2nc(Nc3ccccc3C(=O)NC)c3cc[nH]c3n2)c(OC)c1`, the IC50 [2] was greater than 100 µM and the IC50 [4] was 7.7 µM.

Compound `CCCN1CCC(Oc2cc(Nc3nc(Nc4cccc(F)c4C(N)=O)c4cc[nH]c4n3)c(OC)cc2Cl)CC1` [GSK-1713088A] has an IC50 [7] of 3.2 µM.

Work on `CNC(=O)c1ccccc1Nc1nc(Nc2ccc(CNC(=O)/C=C/CN(C)C)cc2OC)nc2[nH]ccc12` yielded an IC50 [2] greater than 100 µM and an IC50 [4] greater than 100 µM.

For `C=CC(=O)NCc1ccc(OC)c(Nc2nc(Nc3ccccc3C(=O)NC)c3cc[nH]c3n2)c1`, the IC50 [2] was 3.2 µM and the IC50 [4] was 18 µM.

Work on `C=CC(=O)Nc1ccc(Nc2nc(Nc3ccccc3C(N)=O)c3cc[nH]c3n2)c(OC)c1` yielded an IC50 [4] of 0.41 µM.

In the case of `C=CC(=O)NCc1ccc(Nc2nc(Nc3ccccc3C(=O)NC)c3cc[nH]c3n2)c(OC)c1`, the IC50 [2] is reported as greater than 100 µM and the IC50 [4] is reported as greater than 100 µM.

`COc1cc2c(cc1Nc1nc(Nc3ccsc3C(N)=O)c3cc[nH]c3n1)N(C(=O)CN(C)C)CCC2(C)C` [GSK-2163632A] gave an IC50 [8] of 0.13 µM and an IC50 [7] of 3.2 µM.

`CCCN1CCC(c2ccc(Nc3nc(Nc4cc(F)ccc4C(N)=O)c4cc[nH]c4n3)c(OC)c2)CC1` [GSK-1326255A] showed an IC50 [8] greater than 100 µM and an IC50 [7] of 2.5 µM.

`CCC(=O)NCc1ccc(OC)c(Nc2nc(Nc3ccccc3C(=O)NC)c3cc[nH]c3n2)c1` gave an IC50 [3] greater than 100 µM, an IC50 [2] of 2.9 µM and an IC50 [4] greater than 100 µM. It also gave a Ratio IC50 [6] of less than 0.01.

For `CC#CC(=O)NCc1ccc(Nc2nc(Nc3ccccc3C(=O)NC)c3cc[nH]c3n2)c(OC)c1`, the IC50 [2] was greater than 100 µM and the IC50 [4] was greater than 100 µM.
